Laboratory results reported in ChEMBL document CHEMBL4673214, “Synthesis and antibacterial bioactivities of cationic deacetyl linezolid amphiphiles” (Eur J Med Chem, 2018).
Active and inactive are the calls of the source. The calls are words filed in the database; no cut-off is given here.

What was measured:
Staphylococcus aureus [1] = experiment: Resistance ratio of compound MIC for methicillin-resistant Staphylococcus aureus after 20 passages to compound MIC for methicillin-resistant Staphylococcus aureus after 16 to 20 hrs by CLSI-based broth microdilution method; type: functional
In short: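 Serial passaging: after each 24 h MIC assay, cells grown at 1/2 MIC were transferred and the MIC assayed again, for 20 passages. Done with S. aureus, E. coli and MRSA. MIC plotted against days of passage. Experiment repeated twice.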

Staphylococcus aureus [2] = experiment: Antibiofilm activity against 24 hrs preformed biofilm of Staphylococcus aureus ATCC 29213 assessed as eradication of preformed biofilm incubated for 24 hrs by crystal violet staining assay; type: functional
Escherichia coli [3] = experiment: Antibiofilm activity against 72 hrs preformed biofilm of Escherichia coli ATCC 25922 assessed as biofilm viability at 4 ug/ml incubated for 24 hrs by […] (reference value: 16.1 log10CFU); type: functional; settings: dose 4 µg/ml
In short: (§1)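 E. coli from mid-log phase was diluted to ~10^5 CFU/mL in M9 medium with 0.02% casamino acids and 0.5% glycerol and formed biofilm without shaking for 72 h. Wells were PBS-washed, then treated with 2-128 µg/mL for 24 h at 37 °C; medium-only wells served as control. Cells were released with trypsin-EDTA and plated as tenfold dilutions. Viability was given as log10 CFU/well.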

Escherichia coli [4] = experiment: Antibiofilm activity against 72 hrs preformed biofilm of Escherichia coli ATCC 25922 assessed as biofilm viability at 2 ug/ml incubated for 24 hrs by […] (reference value: 16.1 log10CFU); type: functional; settings: dose 2 µg/ml; in short: as §1
Staphylococcus aureus [5] = experiment: Antibiofilm activity against 24 hrs preformed biofilm of Staphylococcus aureus ATCC 29213 assessed as biofilm viability at 128 ug/ml incubated for 24 hrs by crystal violet staining analysis (reference value: 18.9 1og10CFU); type: functional; settings: dose 128 µg/ml
Staphylococcus aureus [6] = experiment: Antibiofilm activity against 24 hrs preformed biofilm of Staphylococcus aureus ATCC 29213 assessed as biofilm viability at 32 ug/ml incubated for 24 hrs by crystal violet staining analysis (reference value: 18.9 1og10CFU); type: functional; settings: dose 32 µg/ml
Staphylococcus aureus [7] = experiment: Antibiofilm activity against 24 hrs preformed biofilm of Staphylococcus aureus ATCC 29213 assessed as biofilm viability at 16 ug/ml incubated for 24 hrs by crystal violet staining analysis (reference value: 18.9 1og10CFU); type: functional; settings: dose 16 µg/ml
Staphylococcus aureus [8] = experiment: Antibiofilm activity against 24 hrs preformed biofilm of Staphylococcus aureus ATCC 29213 assessed as biofilm viability at 8 ug/ml incubated for 24 hrs by crystal violet staining analysis (reference value: 18.9 1og10CFU); type: functional; settings: dose 8 µg/ml
Staphylococcus aureus [9] = experiment: Antibiofilm activity against 24 hrs preformed biofilm of Staphylococcus aureus ATCC 29213 assessed as biofilm viability at 4 ug/ml incubated for 24 hrs by crystal violet staining analysis (reference value: 18.9 1og10CFU); type: functional; settings: dose 4 µg/ml
Staphylococcus aureus [10] = experiment: Antibiofilm activity against 24 hrs preformed biofilm of Staphylococcus aureus ATCC 29213 assessed as biofilm viability at 2 ug/ml incubated for 24 hrs by crystal violet staining analysis (reference value: 18.9 1og10CFU); type: functional; settings: dose 2 µg/ml
Escherichia coli [11] = experiment: Bactericidal activity against early exponential phase of Escherichia coli ATCC 25922 at 4X MIC measured after 2 to 6 hrs hrs by time-kill kinetic assay; type: functional, organism-based; settings: time 2-6 hrs
In short: (§2)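 An overnight culture was diluted 1:10,000 in MHB and shaken at 225 rpm and 37 °C for 2 h (early exponential phase), then exposed to compound. Samples taken at intervals were centrifuged, resuspended in PBS, plated as tenfold dilutions on MHA and incubated overnight at 37 °C. CFU/mL were counted. Biological replicates were run.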

Staphylococcus aureus [12] = experiment: Bactericidal activity against early exponential phase of Staphylococcus aureus ATCC 29213 at 6X MIC measured after 6 hrs by time-kill kinetic assay; type: functional, organism-based; in short: as §2
Staphylococcus aureus [13] = experiment: Antibacterial activity against methicillin-resistant Staphylococcus aureus assessed as reduction in bacterial growth following incubation in 50% MHB medium and 50% blood and meaured after incubation with compound for 20 to 24 hrs by agar plate method; type: functional; settings: time 20-24 hrs
In short: (§3)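 Sheep plasma obtained by centrifuging defibrinated blood at 3500 rpm for 10 min; serum isolated in serum tubes. MRSA at 10^5 CFU/mL in 50% MHB plus 50% serum, plasma or blood, or in MHB alone. Compound dilutions (512 to 4 µg/mL, pre-mixing) added 50 µL to 150 µL bacteria, 37 °C for 20-24 h. Then 20 µL plated on MHA, 37 °C 20-24 h; MBC taken as no colonies. Two repeats.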

Staphylococcus aureus [14] = experiment: Antibacterial activity against Staphylococcus aureus ATCC 29213 assessed as reduction in bacterial growth compound preincubated with 50% sheep plasma for 6 hrs followed by incubation for 20 to 24 hrs by agar plate method; type: functional; settings: time 20-24 hrs
In short: (§4)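 Sheep plasma came from centrifuged defibrinated blood. Compound at 512 µg/mL in 50% water/50% plasma was preincubated at 37 °C for 0, 3 or 6 h, then serially diluted (256 to 4 µg/mL). Dilutions were mixed 1:3 with S. aureus suspension (10^5 CFU/mL) and incubated 20-24 h at 37 °C. MBC was taken as no colonies after 20 µL was plated on agar.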

Staphylococcus aureus [15] = experiment: Antibacterial activity against Staphylococcus aureus ATCC 29213 assessed as reduction in bacterial growth compound preincubated with 50% sheep plasma for 3 hrs followed by incubation for 20 to 24 hrs by agar plate method; type: functional; settings: time 20-24 hrs; in short: as §4
Staphylococcus aureus [16] = experiment: Antibacterial activity against Staphylococcus aureus ATCC 29213 assessed as reduction in bacterial growth compound preincubated with 50% sheep plasma for 0 hrs followed by incubation for 20 to 24 hrs by agar plate method; type: functional; settings: time 20-24 hrs; in short: as §4
[17] = Selectivity index, ratio of HC50 for Sheep erythrocytes to MIC for Escherichia coli ATCC 25922; type: toxicity
[18] = Selectivity index, ratio of HC50 for Sheep erythrocytes to MIC for Staphylococcus aureus ATCC 29213; type: toxicity
Staphylococcus aureus [19] = experiment: Antibacterial activity against methicillin-resistant Staphylococcus aureus assessed as reduction in bacterial growth following incubation in 50% MHB medium and 50% serum and meaured after incubation with compound for 20 to 24 hrs by agar plate method; type: functional; settings: time 20-24 hrs; in short: as §3
[20] = Solubility of the compound in water at room temperature; type: physicochemical; settings: buffer
HeLa = experiment: Cytotoxicity against human HeLa cells assessed as viable cells by measuring increase in green fluorescence intensity at 1 to 4 ug/mL incubated for 24 hrs by calcein-AM/propidium iodide staining based fluorescence microscopy; type: cell-based; settings: dose 1-4 µg/ml
In short: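 HeLa cells in 12-well plates were treated 24 h at 1, 2 or 4 µg/mL, with untreated and 0.1% Triton X-100 controls. Cells were stained with 2 µM calcein AM and 4.5 µM propidium iodide for 15 min at 37 °C and imaged by fluorescence microscopy (calcein 500-550 nm band-pass; PI 590-800 nm long-pass). Three repeats.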

Staphylococcus aureus [21] = experiment: Antibacterial activity against methicillin-resistant Staphylococcus aureus assessed as reduction in bacterial growth following incubation in 50% MHB medium and 50% plasma and meaured after incubation with compound for 20 to 24 hrs by agar plate method; type: functional; settings: time 20-24 hrs; in short: as §3
Staphylococcus aureus [22] = experiment: Antibacterial activity against methicillin-resistant Staphylococcus aureus assessed as reduction in bacterial growth following incubation in MHB medium and meaured after incubation with compound for 20 to 24 hrs by agar plate method; type: functional; settings: time 20-24 hrs; in short: as §3

CCCCCCCCCCCN(C[C@H]1CN(c2ccc(N3CCOCC3)c(F)c2)C(=O)O1)C(=O)[C@@H](N)CCCCN.Cl.Cl
Ratio (Staphylococcus aureus [1]): 2
MBEC (Staphylococcus aureus [2]): 64 µg/mL
MBEC80 (Staphylococcus aureus [2]): 50.2 µg/mL
MBEC90 (Staphylococcus aureus [2]): 59.8 µg/mL
Activity (Escherichia coli [3]): 8.5 log10CFU
Activity (Escherichia coli [4]): 10.2 log10CFU
Activity (Staphylococcus aureus [5]): 4.7 log10CFU
Activity (Staphylococcus aureus [6]): 7.5 log10CFU
Activity (Staphylococcus aureus [7]): 8.7 log10CFU
Activity (Staphylococcus aureus [8]): 9.9 log10CFU
Activity (Staphylococcus aureus [9]): 12.9 log10CFU
Activity (Staphylococcus aureus [10]): 13.9 log10CFU
Activity (Escherichia coli [11]): Active
Activity (Staphylococcus aureus [12]): Active
MBC (Staphylococcus aureus [13]): > 128 µg/mL
MBC (Staphylococcus aureus [14]): 64 µg/mL
MBC (Staphylococcus aureus [15]): 64 µg/mL
MBC (Staphylococcus aureus [16]): 64 µg/mL
selectivity ratio [17]: 12.5
selectivity ratio [18]: 50
MBC (Staphylococcus aureus [19]): > 128 µg/mL
solubility [20]: Soluble
Activity (HeLa): Non-Toxic
MBC (Staphylococcus aureus [21]): 128 µg/mL
MBC (Staphylococcus aureus [22]): 128 µg/mL
